Measurements taken from article PMC4254850 (Clinical cancer research : an official journal of the …, 2014).
“Also recorded” adds a separate entry of the source.

Assay: Phase I dose escalation: MTD, DLTs and toxicities
Assay type: in vivo, human
In short: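 Open-label, four-centre, 3+3 escalation in metastatic solid-tumour patients. Test compound taken orally from 2 mg, QD (2–96 mg) then BID (48–72 mg), in continuous 4-week cycles after a single-dose run-in with 5–7 day washout. Toxicities graded by CTCAE v4.03. DLTs assessed over run-in plus first cycle. MTD: highest level with ≤1 of 6 patients showing DLT. Descriptive statistics.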

CS(=O)(=O)N1CCc2c(-c3cnc(N)nc3)nc(N3CCOCC3)nc21 [CH5132799]
Treatment-related dry skin, number of patients (2 mg QD (n=3), grade 1-2): 1
Treatment-related fatigue, number of patients (2 mg QD (n=3), grade 1-2): 2
Treatment-related nausea, number of patients (2 mg QD (n=3), grade 1-2): 1
Treatment-related nausea, number of patients (4 mg QD (n=3), grade 1-2): 1
Treatment-related rash, number of patients (4 mg QD (n=3), grade 1-2): 1
Treatment-related fatigue, number of patients (8 mg QD (n=3), grade 1-2): 1
Treatment-related rash, number of patients (8 mg QD (n=3), grade 1-2): 1
Treatment-related stomatitis, number of patients (8 mg QD (n=3), grade 1-2): 1
Treatment-related anemia, number of patients (8 mg QD (n=3), grade 3-4): 1
Treatment-related decreased appetite, number of patients (16 mg QD (n=3), grade 1-2): 1
Treatment-related fatigue, number of patients (16 mg QD (n=3), grade 1-2): 1
Treatment-related nausea, number of patients (16 mg QD (n=3), grade 1-2): 2
Treatment-related decreased appetite, number of patients (32 mg QD (n=4), grade 1-2): 2
Treatment-related fatigue, number of patients (32 mg QD (n=4), grade 1-2): 1
Treatment-related nausea, number of patients (32 mg QD (n=4), grade 1-2): 1
Patients with DLT (grade 3 LFT/transaminase elevation) (48 mg BID): one of seven
Treatment-related abdominal pain, number of patients (48 mg BID (n=7), grade 1-2): 1
Treatment-related diarrhea, number of patients (48 mg BID (n=7), grade 1-2): 4
Treatment-related dry skin, number of patients (48 mg BID (n=7), grade 1-2): 2
Treatment-related fatigue, number of patients (48 mg BID (n=7), grade 1-2): 1
Treatment-related rash, number of patients (48 mg BID (n=7), grade 1-2): 1
Treatment-related stomatitis, number of patients (48 mg BID (n=7), grade 1-2): 3
Treatment-related anemia, number of patients (48 mg BID (n=7), grade 3-4): 1
Treatment-related hyperglycemia, number of patients (48 mg BID (n=7), grade 3-4): 1
Grade ≥3 gastrointestinal AEs (48 mg BID cohort): No grade ≥3 gastrointestinal AEs
Patients with DLTs (56 mg BID): Two of five
Treatment-related abdominal pain, number of patients (56 mg BID (n=5), grade 1-2): 1
Treatment-related anemia, number of patients (56 mg BID (n=5), grade 1-2): 1
Treatment-related decreased appetite, number of patients (56 mg BID (n=5), grade 1-2): 2
Treatment-related diarrhea, number of patients (56 mg BID (n=5), grade 1-2): 2
Treatment-related fatigue, number of patients (56 mg BID (n=5), grade 1-2): 3
Treatment-related nausea, number of patients (56 mg BID (n=5), grade 1-2): 3
Treatment-related rash, number of patients (56 mg BID (n=5), grade 1-2): 3
Treatment-related stomatitis, number of patients (56 mg BID (n=5), grade 1-2): 4
Treatment-related vomiting, number of patients (56 mg BID (n=5), grade 1-2): 3
Treatment-related diarrhea, number of patients (56 mg BID (n=5), grade 3-4): 2
Treatment-related hyperglycemia, number of patients (56 mg BID (n=5), grade 3-4): 2
Treatment-related stomatitis, number of patients (56 mg BID (n=5), grade 3-4): 1
Treatment-related abdominal pain, number of patients (56 mg QD (n=3), grade 1-2): 1
Treatment-related diarrhea, number of patients (56 mg QD (n=3), grade 1-2): 2
Treatment-related dry skin, number of patients (56 mg QD (n=3), grade 1-2): 1
Treatment-related nausea, number of patients (56 mg QD (n=3), grade 1-2): 1
Treatment-related rash, number of patients (56 mg QD (n=3), grade 1-2): 1
Patients with DLTs (72 mg BID): two of three
Treatment-related anemia, number of patients (72 mg BID (n=3), grade 1-2): 1
Treatment-related decreased appetite, number of patients (72 mg BID (n=3), grade 1-2): 2
Treatment-related diarrhea, number of patients (72 mg BID (n=3), grade 1-2): 2
Treatment-related fatigue, number of patients (72 mg BID (n=3), grade 1-2): 1
Treatment-related nausea, number of patients (72 mg BID (n=3), grade 1-2): 1
Treatment-related stomatitis, number of patients (72 mg BID (n=3), grade 1-2): 1
Treatment-related vomiting, number of patients (72 mg BID (n=3), grade 1-2): 1
Treatment-related abdominal pain, number of patients (72 mg BID (n=3), grade 3-4): 1
Treatment-related fatigue, number of patients (72 mg BID (n=3), grade 3-4): 1
Treatment-related hyperglycemia, number of patients (72 mg BID (n=3), grade 3-4): 1
Treatment-related anemia, number of patients (96 mg QD (n=4), grade 1-2): 1
Treatment-related decreased appetite, number of patients (96 mg QD (n=4), grade 1-2): 1
Treatment-related diarrhea, number of patients (96 mg QD (n=4), grade 1-2): 3
Treatment-related dry skin, number of patients (96 mg QD (n=4), grade 1-2): 2
Treatment-related fatigue, number of patients (96 mg QD (n=4), grade 1-2): 1
Treatment-related nausea, number of patients (96 mg QD (n=4), grade 1-2): 2
Treatment-related rash, number of patients (96 mg QD (n=4), grade 1-2): 2
Treatment-related stomatitis, number of patients (96 mg QD (n=4), grade 1-2): 2
Treatment-related vomiting, number of patients (96 mg QD (n=4), grade 1-2): 2
Treatment-related diarrhea, number of patients (96 mg QD (n=4), grade 3-4): 2
Patients with Grade ≥3 hyperglycemia (BID dosing schedule): Five
Maximum tolerated dose (MTD) (BID schedule, oral, 28-day cycles, patients with solid tumors): 48 mg
Recommended phase 2 dose (RP2D) (BID, oral): 48 mg
DLT (Cohort 7b, 48 mg BID, N=7, Cycle 1 Day 8): grade 3 elevated LFT at Cycle 1 Day 8
DLT (Cohort 8, 72 mg BID, N=3, Cycle 1): grade 3 cerebral encephalopathy; also recorded: grade 3 Fatigue
DLT (Cohort 9, 56 mg BID, N=5): grade 3 Diarrhea and stomatitis
DLTs (QD schedule): No DLTs
Maximum tolerated dose (MTD) (QD schedule, 2-96 mg, oral): not reached at 96 mg
Reversibility of DLTs (all DLTs): reversible
Grade 4 diarrhea (all dose levels): no grade 4 diarrhea reported
Patients with grade 3 diarrhea (all dose levels): Four
Treatment-related abdominal pain, number (%) of patients (all dose levels, Total (n=38)): 4 (11%)
Treatment-related anemia, number (%) of patients (all dose levels, Total (n=38)): 5 (13%)
Treatment-related decreased appetite, number (%) of patients (all dose levels, Total (n=38)): 8 (21%)
Treatment-related diarrhea, number (%) of patients (all dose levels, Total (n=38)): 13 (34%)
Treatment-related dry skin, number (%) of patients (all dose levels, Total (n=38)): 6 (16%)
Treatment-related fatigue, number (%) of patients (all dose levels, Total (n=38)): 11 (29%)
Treatment-related hyperglycemia, number (%) of patients (all dose levels, Total (n=38)): 5 (13%)
Treatment-related nausea, number (%) of patients (all dose levels, Total (n=38)): 12 (32%)
Treatment-related rash, number (%) of patients (all dose levels, Total (n=38)): 9 (24%)
Treatment-related stomatitis, number (%) of patients (all dose levels, Total (n=38)): 11 (29%)
Treatment-related vomiting, number (%) of patients (all dose levels, Total (n=38)): 6 (16%)
Patients with DLTs (all evaluable patients, run-in period and first cycle): five of 38
Diabetic ketoacidosis (all patients): No episodes of diabetic ketoacidosis
Drug-related deaths (all patients): No drug-related deaths
Grade of most drug-related adverse events (all patients): grade 1/2
Patients with drug-related diarrhea (all patients): 34%
Patients with drug-related nausea (all patients): 32%
Patients with fatigue (most common AEs) (all patients): 29%
Patients with nausea (most common AEs) (all patients): 32%
Patients with rash (most common AEs) (all patients): 24%
